Assays:
[1] = target: Epidermal growth factor receptor (Homo sapiens, UniProt P00533); assay: Inhibition of human EGFR after 1 hr using [gamma-32P]ATP
[2] = target: Mast/stem cell growth factor receptor Kit (Homo sapiens, UniProt P10721); assay: Inhibition of c-Kit (unknown origin) by radiometric protein kinase assay
[3] = target: RAF proto-oncogene serine/threonine-protein kinase (Homo sapiens, UniProt P04049); assay: Inhibition of Raf (unknown origin) by radiometric protein kinase assay
[4] = target: Platelet-derived growth factor receptor beta (Homo sapiens, UniProt P09619); assay: Inhibition of PDGFR-beta (unknown origin) by radiometric protein kinase assay
[5] = target: Vascular endothelial growth factor receptor 1 (Homo sapiens, UniProt P17948); assay: Inhibition of VEGFR1 (unknown origin) by radiometric protein kinase assay
Chain of Vascular endothelial growth factor receptor 1 (P17948 whole entry): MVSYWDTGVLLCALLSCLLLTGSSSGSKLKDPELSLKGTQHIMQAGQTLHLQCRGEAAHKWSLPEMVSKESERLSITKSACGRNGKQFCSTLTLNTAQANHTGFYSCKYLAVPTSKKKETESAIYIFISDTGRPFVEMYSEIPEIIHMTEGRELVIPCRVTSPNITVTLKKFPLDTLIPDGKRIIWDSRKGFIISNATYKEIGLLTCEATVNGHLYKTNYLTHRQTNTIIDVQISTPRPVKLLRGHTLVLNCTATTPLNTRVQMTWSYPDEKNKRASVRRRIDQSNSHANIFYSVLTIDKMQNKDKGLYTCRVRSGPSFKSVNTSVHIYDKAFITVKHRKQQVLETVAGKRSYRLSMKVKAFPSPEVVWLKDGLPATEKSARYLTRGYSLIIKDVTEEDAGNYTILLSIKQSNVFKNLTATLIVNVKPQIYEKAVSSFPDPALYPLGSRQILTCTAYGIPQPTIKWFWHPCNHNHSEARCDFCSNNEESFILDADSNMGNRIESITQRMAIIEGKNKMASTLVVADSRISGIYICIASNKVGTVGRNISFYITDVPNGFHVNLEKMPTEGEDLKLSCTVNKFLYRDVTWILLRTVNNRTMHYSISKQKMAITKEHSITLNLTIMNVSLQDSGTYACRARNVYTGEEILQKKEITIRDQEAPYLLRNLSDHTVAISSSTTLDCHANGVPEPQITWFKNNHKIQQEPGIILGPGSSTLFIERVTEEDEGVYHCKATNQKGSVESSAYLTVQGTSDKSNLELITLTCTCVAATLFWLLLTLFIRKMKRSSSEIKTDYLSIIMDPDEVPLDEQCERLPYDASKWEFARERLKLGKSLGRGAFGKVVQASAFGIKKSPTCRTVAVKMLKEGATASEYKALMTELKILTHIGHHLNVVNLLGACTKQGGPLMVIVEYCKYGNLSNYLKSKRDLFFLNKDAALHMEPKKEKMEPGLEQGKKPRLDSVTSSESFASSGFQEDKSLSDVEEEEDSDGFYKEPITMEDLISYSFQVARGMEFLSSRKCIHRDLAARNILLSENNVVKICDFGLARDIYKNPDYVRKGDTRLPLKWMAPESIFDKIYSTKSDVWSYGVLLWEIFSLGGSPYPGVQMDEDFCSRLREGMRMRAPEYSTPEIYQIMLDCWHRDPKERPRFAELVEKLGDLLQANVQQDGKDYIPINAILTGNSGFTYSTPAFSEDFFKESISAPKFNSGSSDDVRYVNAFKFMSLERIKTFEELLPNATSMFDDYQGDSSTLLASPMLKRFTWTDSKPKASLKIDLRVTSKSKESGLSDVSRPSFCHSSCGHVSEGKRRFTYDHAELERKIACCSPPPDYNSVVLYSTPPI

[6] = target: Hepatocyte growth factor receptor (Homo sapiens, UniProt P08581); assay: Inhibition of c-MET (unknown origin) by radiometric protein kinase assay
Chain of Hepatocyte growth factor receptor (P08581 whole entry): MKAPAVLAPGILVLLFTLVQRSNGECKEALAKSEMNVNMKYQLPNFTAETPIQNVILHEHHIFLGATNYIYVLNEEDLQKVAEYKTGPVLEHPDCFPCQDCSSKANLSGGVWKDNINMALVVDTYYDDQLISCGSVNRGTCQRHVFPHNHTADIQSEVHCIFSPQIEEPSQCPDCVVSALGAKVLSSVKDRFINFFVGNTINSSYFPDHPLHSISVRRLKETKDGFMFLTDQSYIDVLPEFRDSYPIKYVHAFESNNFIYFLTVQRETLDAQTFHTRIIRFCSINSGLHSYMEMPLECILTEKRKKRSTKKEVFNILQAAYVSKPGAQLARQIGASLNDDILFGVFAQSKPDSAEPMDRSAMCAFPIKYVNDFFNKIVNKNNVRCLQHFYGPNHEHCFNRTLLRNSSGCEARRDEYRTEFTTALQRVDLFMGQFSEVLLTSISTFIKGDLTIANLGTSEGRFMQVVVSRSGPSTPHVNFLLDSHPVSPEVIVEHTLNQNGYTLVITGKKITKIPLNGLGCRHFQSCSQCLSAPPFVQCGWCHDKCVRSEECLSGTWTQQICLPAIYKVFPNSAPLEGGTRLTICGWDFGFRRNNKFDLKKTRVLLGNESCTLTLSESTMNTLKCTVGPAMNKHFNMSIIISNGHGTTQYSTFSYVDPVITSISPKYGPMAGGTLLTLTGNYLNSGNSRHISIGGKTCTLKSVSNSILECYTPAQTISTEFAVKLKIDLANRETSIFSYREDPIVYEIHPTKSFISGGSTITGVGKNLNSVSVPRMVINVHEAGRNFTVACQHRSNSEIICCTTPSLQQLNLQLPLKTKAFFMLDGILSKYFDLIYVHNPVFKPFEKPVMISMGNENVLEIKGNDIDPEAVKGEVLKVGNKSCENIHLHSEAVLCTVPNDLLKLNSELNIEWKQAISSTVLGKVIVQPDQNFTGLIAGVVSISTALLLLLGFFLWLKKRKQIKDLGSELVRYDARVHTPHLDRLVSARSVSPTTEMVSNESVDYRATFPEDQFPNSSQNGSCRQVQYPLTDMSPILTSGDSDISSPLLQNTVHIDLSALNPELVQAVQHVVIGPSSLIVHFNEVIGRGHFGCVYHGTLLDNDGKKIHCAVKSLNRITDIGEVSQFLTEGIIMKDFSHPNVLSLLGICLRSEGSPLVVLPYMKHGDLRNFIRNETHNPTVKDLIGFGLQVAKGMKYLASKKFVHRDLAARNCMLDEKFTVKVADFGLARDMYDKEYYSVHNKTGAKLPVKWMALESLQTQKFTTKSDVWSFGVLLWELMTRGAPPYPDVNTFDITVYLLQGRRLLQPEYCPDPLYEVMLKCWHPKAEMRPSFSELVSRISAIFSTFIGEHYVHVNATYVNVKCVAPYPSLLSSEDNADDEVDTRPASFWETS

[7] = target: Vascular endothelial growth factor receptor 3 (Homo sapiens, UniProt P35916); assay: Inhibition of VEGFR3 (unknown origin) by radiometric protein kinase assay
Chain of Vascular endothelial growth factor receptor 3 (P35916 whole entry): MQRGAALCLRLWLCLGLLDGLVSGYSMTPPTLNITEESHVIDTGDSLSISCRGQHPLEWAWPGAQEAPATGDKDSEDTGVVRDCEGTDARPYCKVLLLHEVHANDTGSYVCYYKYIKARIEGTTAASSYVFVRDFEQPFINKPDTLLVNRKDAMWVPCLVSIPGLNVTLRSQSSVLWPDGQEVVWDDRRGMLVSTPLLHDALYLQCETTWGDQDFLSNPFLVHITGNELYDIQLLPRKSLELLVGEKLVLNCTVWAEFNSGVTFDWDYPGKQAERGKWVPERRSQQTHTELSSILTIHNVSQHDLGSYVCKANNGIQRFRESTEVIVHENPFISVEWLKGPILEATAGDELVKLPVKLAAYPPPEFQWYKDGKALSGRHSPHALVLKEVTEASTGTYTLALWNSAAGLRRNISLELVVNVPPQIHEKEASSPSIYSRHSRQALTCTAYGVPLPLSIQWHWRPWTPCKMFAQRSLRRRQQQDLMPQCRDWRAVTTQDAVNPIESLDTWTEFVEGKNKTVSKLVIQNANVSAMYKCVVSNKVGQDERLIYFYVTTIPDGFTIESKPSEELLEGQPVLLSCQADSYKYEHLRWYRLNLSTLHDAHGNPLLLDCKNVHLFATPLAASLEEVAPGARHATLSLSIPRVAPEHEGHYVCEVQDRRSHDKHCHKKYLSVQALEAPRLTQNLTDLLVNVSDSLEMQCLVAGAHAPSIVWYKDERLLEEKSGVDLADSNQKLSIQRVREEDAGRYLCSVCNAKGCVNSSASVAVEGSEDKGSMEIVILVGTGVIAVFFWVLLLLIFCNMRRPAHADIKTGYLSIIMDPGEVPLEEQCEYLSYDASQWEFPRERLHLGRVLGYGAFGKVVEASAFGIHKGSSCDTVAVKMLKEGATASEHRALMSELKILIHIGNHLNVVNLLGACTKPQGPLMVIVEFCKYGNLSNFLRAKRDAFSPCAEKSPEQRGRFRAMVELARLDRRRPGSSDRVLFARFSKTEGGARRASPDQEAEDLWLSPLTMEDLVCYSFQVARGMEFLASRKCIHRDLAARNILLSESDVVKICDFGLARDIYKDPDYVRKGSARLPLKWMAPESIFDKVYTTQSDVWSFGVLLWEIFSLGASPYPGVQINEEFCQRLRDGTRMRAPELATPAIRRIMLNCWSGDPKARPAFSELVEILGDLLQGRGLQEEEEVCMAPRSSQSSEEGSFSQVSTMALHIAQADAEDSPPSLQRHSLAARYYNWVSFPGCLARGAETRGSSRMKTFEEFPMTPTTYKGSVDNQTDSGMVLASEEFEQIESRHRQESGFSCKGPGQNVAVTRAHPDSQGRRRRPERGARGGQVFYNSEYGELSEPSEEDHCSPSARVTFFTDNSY

[8] = target: Proto-oncogene tyrosine-protein kinase Src (Homo sapiens, UniProt P12931); assay: Inhibition of Src (unknown origin) by radiometric protein kinase assay
Chain of Proto-oncogene tyrosine-protein kinase Src (P12931 2-536 limits assumed): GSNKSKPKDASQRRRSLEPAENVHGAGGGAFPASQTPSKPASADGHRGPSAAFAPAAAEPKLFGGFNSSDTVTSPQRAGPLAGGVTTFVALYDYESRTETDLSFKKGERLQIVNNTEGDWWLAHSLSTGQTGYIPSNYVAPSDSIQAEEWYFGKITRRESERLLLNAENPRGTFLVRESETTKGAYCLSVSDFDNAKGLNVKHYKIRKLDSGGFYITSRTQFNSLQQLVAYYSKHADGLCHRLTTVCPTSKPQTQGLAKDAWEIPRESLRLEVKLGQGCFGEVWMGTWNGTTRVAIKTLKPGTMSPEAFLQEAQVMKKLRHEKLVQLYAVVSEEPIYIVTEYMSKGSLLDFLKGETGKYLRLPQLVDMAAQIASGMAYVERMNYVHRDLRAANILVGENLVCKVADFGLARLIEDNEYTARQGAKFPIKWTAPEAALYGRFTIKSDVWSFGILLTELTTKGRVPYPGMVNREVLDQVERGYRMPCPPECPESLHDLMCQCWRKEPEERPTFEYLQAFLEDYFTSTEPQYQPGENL

[9] = target: Vascular endothelial growth factor receptor 2 (Homo sapiens, UniProt P35968); assay: Inhibition of human recombinant VEGFR-2 after 1 hr using [gamma-32P]ATP
How it was run: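 Recombinant human VEGFR-2 (10 ng) was incubated for 1 h at 28 °C with varying compound concentrations. Kinase buffer: Tris 50 mM pH 7.5, BSA, MnCl2 1.5 mM, MgCl2 10 mM, DTT 2.5 mM, Na3VO4, β-glycerophosphate 5 mM. Substrate was poly(Glu4/Tyr), with ATP plus [γ-32P]ATP; final DMSO was 0.1%. The reaction was stopped with 100% TCA, wells were washed with 10% TCA, and each well was counted for 1 min.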

| IC50 [1] [nM] | IC50 [2] [nM] | IC50 [3] [nM] | IC50 [4] [nM] | IC50 [5] [nM] | IC50 [6] [nM] | IC50 [7] [nM] | IC50 [8] [nM] | IC50 [9] [nM] | SMILES |
| --- | --- | --- | --- | --- | --- | --- | --- | --- | --- |
| 30 |  |  |  |  |  |  |  |  | Fc1ccc(Nc2ncnc3ccccc23)cc1Cl |
|  | 16 | 930 | 5 | 46 | 2310 | 9 | 5470 |  | COc1cc2ncnc(Oc3ccc(NC(=O)Nc4cccc(Br)c4)cc3)c2cc1OC |
| 2980 |  |  |  |  |  |  |  |  | Fc1ccc(Nc2ncnc3sccc23)cc1Cl |
| 1330 |  |  |  |  |  |  |  | > 10000 | Fc1ccc(Nc2ncnc3sc4c(c23)CCCC4)cc1Cl |
| > 10000 |  |  |  |  |  |  |  |  | CCOC(=O)Nc1ccc(Nc2ncnc3ccccc23)cc1C |
| > 10000 |  |  |  |  |  |  |  | > 10000 | CCOC(=O)Nc1ccc(Nc2ncnc3sc4c(c23)CCCC4)cc1C |
| 7710 | 3 |  |  |  |  |  |  | 12 | COc1cc2ncnc(Nc3ccc(NC(=O)Nc4cccc(Br)c4)cc3)c2cc1OC |
| > 10000 | 1 | > 10000 | 850 | 5750 | > 10000 | 47 | > 10000 | 91 | O=C(Nc1ccc(Nc2ncnc3ccccc23)cc1)Nc1cccc(Br)c1 |
| > 10000 | 1 | 4020 | 2120 | > 10000 | > 10000 | 1980 | > 10000 |  | O=C(Nc1ccc(Nc2ncnc3sccc23)cc1)Nc1cccc(Br)c1 |
| 3950 | 6 | > 10000 | 2820 | 7150 | > 10000 | 420 | 7640 | 310 | O=C(Nc1ccc(Nc2ncnc3sc4c(c23)CCCC4)cc1)Nc1cccc(Br)c1 |
| 590 |  |  |  |  |  |  |  |  | Fc1ccc(Oc2ncnc3ccccc23)cc1Cl |
| > 10000 |  |  |  |  |  |  |  | 3500 | Fc1ccc(Oc2ncnc3sc4c(c23)CCCC4)cc1Cl |
| > 10000 |  |  |  |  |  |  |  |  | CCOC(=O)Nc1ccc(Oc2ncnc3cc(OC)c(OC)cc23)cc1C |
| > 10000 |  |  |  |  |  |  |  | 710 | CCOC(=O)Nc1ccc(Oc2ncnc3ccccc23)cc1C |
| > 10000 |  |  |  |  |  |  |  |  | CCOC(=O)Nc1ccc(Oc2ncnc3sccc23)cc1C |
| > 10000 |  |  |  |  |  |  |  |  | COc1cc2ncnc(Oc3ccc(NC(=O)Nc4cccc(Br)c4)c(Cl)c3)c2cc1OC |
| > 10000 | 14 | 6220 | 320 | 650 | > 10000 | 7 | > 10000 | 8 | O=C(Nc1ccc(Oc2ncnc3ccccc23)cc1)Nc1cccc(Br)c1 |
| > 10000 | 11 | > 10000 | 570 | 1080 | > 10000 | 6 | > 10000 | 18 | O=C(Nc1ccc(Oc2ncnc3sccc23)cc1)Nc1cccc(Br)c1 |
| > 10000 |  |  |  |  |  |  |  |  | Cc1cc(Oc2ncnc3sccc23)ccc1NC(=O)Nc1cccc(Br)c1 |
| > 10000 |  |  |  |  |  |  |  |  | O=C(Nc1cccc(Br)c1)Nc1ccc(Oc2ncnc3sccc23)cc1Cl |
| > 10000 | 17 | 5840 | 2300 | 1700 | > 10000 | 1020 | 8460 | 11 | O=C(Nc1ccc(Oc2ncnc3sc4c(c23)CCCC4)cc1)Nc1cccc(Br)c1 |
| 3290 |  |  |  |  |  |  |  | 34 | Cc1cc(Oc2ncnc3sc4c(c23)CCCC4)ccc1NC(=O)Nc1cccc(Br)c1 |
| 1260 |  |  |  |  |  |  |  | 15 | O=C(Nc1cccc(Br)c1)Nc1ccc(Oc2ncnc3sc4c(c23)CCCC4)cc1Cl |
